# Results: ChEMBL document CHEMBL1125392, “Antitumor agents. 124. New 4 beta-substituted aniline derivatives of 6,7-O,O-demethylene-4'-O-demethylpodophyllotoxin and related compounds as potent inhibitors of human DNA topoisomerase II” (J Med Chem, 1992)
# Columns and labels:
# [1] = tested on: Nucleic Acid; assay: Effect on cellular protein DNA complex formation(%) at 10 uM in comparison with etoposide; assay type: functional
# [2] = molecular target: DNA topoisomerase II (Homo sapiens) (UniProt P11388+Q02880); assay: Inhibition of human DNA Topoisomerase II; assay type: protein assay
# Method in brief: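 Human DNA topoisomerase II catalytic inhibition was tested at five concentrations (10, 20, 25, 50 and 100 μM). ID50 was set from the degree of inhibition observed across these concentrations.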
# [3] = Concentration required for 50% reduction in KB cell number after 3-day incubation; assay type: functional, cell-based, Homo sapiens
SMILES,Complex formation [1] [%],ID50 [2] [µM],IC50 [3] [µM]
CCOC(=O)c1ccc(N[C@@H]2c3cc(OC)c(OC)cc3[C@@H](c3cc(OC)c(O)c(OC)c3)[C@H]3C(=O)OC[C@@H]32)cc1,127,100,< 0.7
COc1cc([C@@H]2c3cc4c(cc3[C@@H](O[C@@H]3O[C@@H]5CO[C@@H](C)O[C@H]5[C@H](O)[C@H]3O)[C@H]3COC(=O)[C@H]23)OCO4)cc(OC)c1O [ETOPOSIDE],100,,0.2
COc1cc([C@@H]2c3cc(O)c(O)cc3[C@@H](Nc3ccc(F)cc3)[C@H]3COC(=O)[C@H]23)cc(OC)c1O,52,25,> 2.1
CCOC(=O)c1ccc(N[C@@H]2c3cc(OC)c(OC)cc3[C@@H](c3cc(OC)c(OC)c(OC)c3)[C@H]3C(=O)OC[C@@H]32)cc1,9,> 100,5.5
COc1cc([C@@H]2c3cc(O)c(O)cc3[C@@H](Nc3cccc(O)c3)[C@H]3COC(=O)[C@H]23)cc(OC)c1OC,4,50,> 2
COc1cc([C@@H]2c3cc4c(cc3[C@@H](Nc3ccc(F)cc3)[C@H]3COC(=O)[C@H]23)OCO4)cc(OC)c1O,213,,0.24
CCOC(=O)c1ccc(N[C@@H]2c3cc(O)c(O)cc3[C@@H](c3cc(OC)c(OC)c(OC)c3)[C@H]3C(=O)OC[C@@H]32)cc1,22,100,> 1.8
COc1cc2c(cc1OC)[C@@H](Nc1ccc(C#N)cc1)[C@H]1COC(=O)[C@@H]1[C@@H]2c1cc(OC)c(O)c(OC)c1,125,50,< 0.77
COc1cc([C@@H]2c3cc(O)c(O)cc3[C@@H](Nc3cccc(O)c3)[C@H]3COC(=O)[C@H]23)cc(OC)c1O,18,20,> 2.1
COc1cc([C@@H]2c3cc(O)c(O)cc3[C@@H](Nc3ccc(C#N)cc3)[C@H]3COC(=O)[C@H]23)cc(OC)c1OC,33,> 100,> 2
COc1cc([C@@H]2c3cc(O)c(O)cc3[C@@H](Nc3ccc(C#N)cc3)[C@H]3COC(=O)[C@H]23)cc(OC)c1O,62,20,2
COc1cc2c(cc1OC)[C@@H](Nc1ccc(F)cc1)[C@H]1COC(=O)[C@@H]1[C@@H]2c1cc(OC)c(OC)c(OC)c1,8,> 100,7.6
COc1cc2c(cc1OC)[C@@H](Nc1ccc([N+](=O)[O-])cc1)[C@H]1COC(=O)[C@@H]1[C@@H]2c1cc(OC)c(O)c(OC)c1,75,100,1.3
CCOC(=O)c1ccc(N[C@@H]2c3cc(O)c(O)cc3[C@@H](c3cc(OC)c(O)c(OC)c3)[C@H]3C(=O)OC[C@@H]32)cc1,138,20,1.46
COc1cc([C@@H]2c3cc(O)c(O)cc3[C@@H](Nc3ccc([N+](=O)[O-])cc3)[C@H]3COC(=O)[C@H]23)cc(OC)c1O,99,20,1.5
COc1cc2c(cc1OC)[C@@H](Nc1ccc(F)cc1)[C@H]1COC(=O)[C@@H]1[C@@H]2c1cc(OC)c(O)c(OC)c1,108,50,0.78
COc1cc([C@@H]2c3cc4c(cc3[C@@H](Nc3ccc(C#N)cc3)[C@H]3COC(=O)[C@H]23)OCO4)cc(OC)c1O,211,,0.64
COc1cc2c(cc1OC)[C@@H](Nc1ccc(C#N)cc1)[C@H]1COC(=O)[C@@H]1[C@@H]2c1cc(OC)c(OC)c(OC)c1,12,> 100,5.8
CCOC(=O)c1ccc(N[C@@H]2c3cc4c(cc3[C@@H](c3cc(OC)c(O)c(OC)c3)[C@H]3C(=O)OC[C@@H]32)OCO4)cc1,207,,0.84
COc1cc([C@@H]2c3cc(O)c(O)cc3[C@@H](Nc3ccc(F)cc3)[C@H]3COC(=O)[C@H]23)cc(OC)c1OC,11,50,> 2
COc1cc([C@@H]2c3cc4c(cc3[C@@H](Nc3ccc([N+](=O)[O-])cc3)[C@H]3COC(=O)[C@H]23)OCO4)cc(OC)c1O,323,,0.49
COc1cc([C@@H]2c3cc(O)c(O)cc3[C@@H](Nc3ccccc3)[C@H]3COC(=O)[C@H]23)cc(OC)c1O,84,25,> 2.2
COc1cc2c(cc1OC)[C@@H](Nc1ccc([N+](=O)[O-])cc1)[C@H]1COC(=O)[C@@H]1[C@@H]2c1cc(OC)c(OC)c(OC)c1,8,> 100,7.3
COc1cc([C@@H]2c3cc(O)c(O)cc3[C@@H](Nc3ccccc3)[C@H]3COC(=O)[C@H]23)cc(OC)c1OC,9,50,> 2.1
COc1cc([C@@H]2c3cc(O)c(O)cc3[C@@H](Nc3ccc([N+](=O)[O-])cc3)[C@H]3COC(=O)[C@H]23)cc(OC)c1OC,23,> 100,> 1.9
